Measurements published in ChEMBL document CHEMBL5104206, “Oleic amide derivatives as small molecule stimulators of the human proteasome's core particle” (RSC Med Chem, 2022).
The source made the active and inactive calls. The rule behind the calls is not given here.

Legend:
[1] = biological target: T1, 20S proteasome (Homo sapiens) (UniProt P49721+P20618+P28074+P28062+P28065+P28072+P25786+P25787+P25788+P25789+P28066+P60900+O14818+Q8TAA3+P40306+A5LHX3+P49720+P28070+Q99436); assay: Stimulation of human 20S proteasome assessed as increase in proteasome activity at 25 uM and measured upto 60 mins using FRET peptide as substrate by FRET assay relative to control; assay type: protein-complex assay; conditions: filed as activator
Method in brief: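 Purified 20S CP (5 nM) with 20 µM FRET peptide reporter in Tris-HCl (50 mM, pH 7.63), 2% DMSO, 25 µL. Controls were reporter alone and basal enzyme with DMSO, in triplicate. Read at 37 °C, ex 335/em 493 nm, every 2 min for 60 min. Rate taken as slope of linear portion.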

[2] = biological target: T2, Proteasome Macropain subunit MB1 (Homo sapiens) (UniProt P28074); assay: Stimulation of human 20S proteasome beta 5 subunit in human HEK-293T cells assessed as increase in proteasome activity at 6.25 to 25 uM preincubated for 2 hrs followed by Me4BodipyFL-Ahx3Leu3VS proteasome probe addition and measured after 1 hrs by SDS-PAGE analysis; assay type: cell-based; conditions: filed as activator, dose 6.25-25 µM
T2 sequence (whole entry): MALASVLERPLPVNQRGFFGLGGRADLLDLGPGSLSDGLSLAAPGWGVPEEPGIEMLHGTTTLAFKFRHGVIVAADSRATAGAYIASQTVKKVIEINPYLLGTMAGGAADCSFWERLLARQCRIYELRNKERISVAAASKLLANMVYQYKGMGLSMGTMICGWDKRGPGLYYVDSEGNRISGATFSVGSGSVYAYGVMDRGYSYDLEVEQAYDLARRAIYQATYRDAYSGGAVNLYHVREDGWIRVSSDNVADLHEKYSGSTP
Method in brief: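 Treated 2 h in fresh medium, DMSO control 0.5%, then 1 µM Me4BodipyFL-Ahx3Leu3VS probe added. Cells lysed in M-PER with protease inhibitors. 50 µg protein run on 4–15% SDS-PAGE, in-gel fluorescence scanned at 488 nm. Band densities quantified, triplicate.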

HEK-293T = assay: Cytotoxicity against human HEK-293T cells assessed as reduction in cell viability at 6.25 to 25 uM incubated for 24 hrs by CellTiter Glo viability assay; assay type: toxicity, cell-based; conditions: dose 6.25-25 µM
Method in brief: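 HEK-293T seeded at 5000 cells/well, attached overnight, medium refreshed. Compound in DMSO added in triplicate, 1% final DMSO, 24 h. Plate equilibrated to room temperature 30 min before CellTiter-Glo reagent, shaken 10 min, signal stabilized 10 min. Luminescence read.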

[3] = biological target: T1, 20S proteasome (Homo sapiens); assay: Activation of human 20S proteasome mediated degradation of alpha-synuclein assessed as amount of alpha-synuclein remaining at 25 uM and incubated for 2 hrs by Coomassie staining based SDS-PAGE analysis; assay type: protein-complex assay; conditions: filed as activator
Method in brief: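 Human 20S CP (5 nM final) with α-Syn monomer (400 ng) in Tris-HCl (50 mM, pH 7.6), 2% DMSO, 18 µL total, 2 h at 37 °C, triplicate. Mixed on ice before incubation. Stopped in SDS loading buffer at 95 °C 5 min. Run on 4–15% SDS-PAGE, Coomassie stained, band intensity normalized to α-Syn without 20S CP.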

Compound | Activity [1] [%] | further results
CCCCCCCC/C=C\CCCCCCCC(=O)Nc1ccc(Cl)cc1 | 144 | 
CCCCCCCC/C=C\CCCCCCCC(=O)N[C@H]1CC[C@H](C)CC1 | 118 | 
CCCCCCCC/C=C\CCCCCCCC(=O)NCCCC | 138 | 
CCCCCCCC/C=C\CCCCCCCC(=O)NC1CCCC1 | 218 | 
CCCCCCCC/C=C\CCCCCCCC(=O)Nc1ccc(C(C)(C)C)cc1 | 68 | 
CCCCCCCC/C=C\CCCCCCCC(=O)NCc1ccc(C)cc1 | 167 | 
CCCCCCCC/C=C\CCCCCCCC(=O)NC | 132 | 
CCCCCCCC/C=C\CCCCCCCC(=O)NCc1ccccc1C | 107 | 
CCCCCCCC/C=C\CCCCCCCC(=O)NCc1ccc(OC)cc1 | 116 | 
CCCCCCCC/C=C\CCCCCCCC(=O)N[C@H](C)c1ccccc1 | 225 | 
CCCCCCCC/C=C\CCCCCCCC(=O)NCC(C)C | 139 | 
CCCCCCCC/C=C\CCCCCCCC(=O)NCc1ccc(O)cc1 | 361 | Activity [2]: Active; Activity (HEK-293T): Toxic; Activity [3]: Active
CCCCCCCC/C=C\CCCCCCCC(=O)NC1CCCCCC1 | 136 | 
CCCCCCCC/C=C\CCCCCCCC(=O)Nc1ccccc1 | 159 | 
CCCCCCCC/C=C\CCCCCCCC(=O)NCCC | 154 | Activity [2]: Active; Activity (HEK-293T): Toxic; Activity [3]: Active
CCCCC/C=C\C/C=C\C/C=C\C/C=C\CCCC(=O)Nc1ccc(O)cc1 | 219 | Activity ([2]; DDE = dose-dependent effect): Dde; Activity (HEK-293T): Toxic; Activity [3]: Active
CCCCCCCC/C=C\CCCCCCCC(=O)NC1CCC1 | 202 | 
CCCCCCCC/C=C\CCCCCCCC(=O)N[C@@H](C)c1ccccc1 | 195 | 
CCCCCCCC/C=C\CCCCCCCC(=O)NC1CCCCCCC1 | 148 | 
CCCCCCCC/C=C\CCCCCCCC(=O)NCc1ccc(C(F)(F)F)cc1 | 92 | 
CCCCCCCC/C=C\CCCCCCCC(=O)NCc1ccc(Cl)cc1 | 138 | 
CCCCCCCC/C=C\CCCCCCCC(=O)Nc1ccc(O)cc1 | 247 | 
CCCCCCCC/C=C\CCCCCCCC(=O)NC1CCCCC1 | 204 | 
CCCCCCCC/C=C\CCCCCCCC(=O)NCc1cccc(C)c1 | 183 | 
CCCCCCCC/C=C\CCCCCCCC(=O)Nc1ccc(C(C)=O)cc1 | 241 | Activity [2]: Active; Activity (HEK-293T): Non-Toxic; Activity [3]: Active
CCCCCCCC/C=C\CCCCCCCC(=O)Nc1ccc(Oc2ccccc2)cc1 | 145 | 
CCCCCCCC/C=C\CCCCCCCC(=O)NCc1ccc(C(C)(C)C)cc1 | 106 | 
CCCCCCCC/C=C\CCCCCCCC(=O)NCCCCC | 124 | 
CCCCCCCC/C=C\CCCCCCCC(=O)NCc1ccccc1 | 208 | 
